Rad51 HR inh = human RAD51 strand exchange inhibitors, primary screen, biochemical, fluorescence | DNA repair protein RAD51 homolog 1 (Homo sapiens), Q06609 | hRad51 DNA strand exchange, fluorescence dequenching | inhibition, % at 10 µM | 200,000 compounds, 0.085% hits;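 active means inhibition above 40% at the single screening dose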;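 further: 0% = DMSO control wells and 100% = blanks with heterologous ssDNA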
Target sequence (Q06609 whole entry, looked up): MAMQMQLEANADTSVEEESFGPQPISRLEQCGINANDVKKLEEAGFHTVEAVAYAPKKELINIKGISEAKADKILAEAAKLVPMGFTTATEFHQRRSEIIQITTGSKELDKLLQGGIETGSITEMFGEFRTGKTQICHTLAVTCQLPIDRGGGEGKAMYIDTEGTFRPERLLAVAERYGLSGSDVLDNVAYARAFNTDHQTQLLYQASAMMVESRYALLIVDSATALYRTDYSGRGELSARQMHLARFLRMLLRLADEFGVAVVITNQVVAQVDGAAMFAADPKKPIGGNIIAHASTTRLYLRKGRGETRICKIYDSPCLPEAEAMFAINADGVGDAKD
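Test system: preformed human Rad51 ssDNA filaments; also added: Donor/quencher-labelled 47-bp dsDNA substrate; doses: 10 µM final, single point; times: 37 °C 15-min filament assembly, 30-min compound preincubation, 15-min exchange; detection: FRET fluorescence dequenching, excitation 485 nm, emission 520 nm; read-out basis: Fluorescence-based percent inhibition, control- and blank-normalised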
WT yeast gro inh = growth inhibition of WT strain, primary screen, mitochondrial fusion inhibitor project, WT and mutant strains, chemical genetic | mitochondrial fusion phenotypic screen | inhibition, % at 10 µM | 190,000 compounds, 2.1% hits | AID 1362, 2008; in the data active means inhibition above about 58%; tested in S. cerevisiae
Ins promoter up = insulin promoter activators in MIN6 cells, imaging, high-content screening, mouse beta cells; 190,000 compounds, 0.3% hits; MIN6 insulin promoter-GFP reporter; hits give high values; z-score at 5 µM;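 active means z-score above 3 at 5 µM with at least 500 cells counted in the well; inconclusive means wells under 500 cells, flagged as cytotoxic or low count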
Autophagy HCS = autophagy modulators in MEF cells, primary screen, imaging, high-content, MEF GFP-LC3; MEF GFP-LC3 puncta imaging; test concentration mostly 10 µM; calls only at 10 µM (by protocol); 190,000 compounds, 0.98% hits;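 active means percentage of spot-positive cells more than 3 SD above its plate mean, without a fluorescence outlier flag or 80% toxicity; inconclusive means no clear call, values can overlap the other calls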;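 further: spot-positive cell cutoff set from DMSO-treated cells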
Cl transport mod = KCC2 cotransporter modulators, thallium flux, primary screen, cell-based, HEK293 KCC2, FluoZin-2 fluorescence, MLSMR | Solute carrier family 12 member 5 (Homo sapiens), Q9H2X9 | AID 1456, 2008 | KCC2 cells, thallium flux FluoZin-2 fluorescence | B-score of Tl+ flux slope (higher = more flux/activation; lower = inhibition) at 10 µM | 190,000 compounds, 2.2% hits;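 active means thallium flux slope and its plate-corrected score both differing from the plate sample mean at a set confidence after two filtering rounds, in either direction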;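 further: slope of fluorescence scaled to starting intensity during 10 to 20 s after thallium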
SKKanGAS inh = S. pyogenes SKKanGAS growth inhibitors in kanamycin, primary screen, streptokinase expression inhibitor project, SKKanGAS strain, BacTiter-Glo luminescence | 6 h | inhibition, % at 7.5 µM | 300,000 compounds, 1.3% hits | AID 1662, 2009;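 active means mean replicate score, as percent of positive control median, at least 50; inconclusive means mean below 50 but one replicate at or above 50; inactive means mean and every replicate below 50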;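 further: strain carries kanamycin resistance gene driven by streptokinase promoter and grows in 40 µg/ml kanamycin; loss of luminescence reflects streptokinase promoter inhibition or plain growth inhibition; 0% = median of DMSO wells and 100% = positive control at its reference dose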
KCC2 secondary = KCC2 modulators in sodium-free buffer, confirmation, cell-based, HEK293 KCC2, thallium flux, secondary assay; shares compounds with Cl transport mod; FluoZin2 fluorescence; hits give high values; normalised thallium flux (F/F0 slope) at 10 µM; 3,700 compounds, 15% hits; AID 1713, 2009;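 active means thallium flux slope above the same plate's solvent-only control mean plus 3 SD; inconclusive means the two replicate wells disagree; inactive means no significant difference from solvent-only control wells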
KCC2 bumet counter = thallium flux persisting under bumetanide in KCC2 cells, confirmation, counter-screen for KCC2 modulator project, cell-based, HEK293 KCC2, FluoZin2, secondary assay 3 | HEK293-KCC2 + bumetanide/ouabain; hits give high values | AID 1714, 2009 | normalized thallium flux at 10 µM | 3,700 compounds, 49% hits | shares compounds with Cl transport mod;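 active means thallium entry rate above the same plate's blocked-transporter control wells by more than 3 SD; inconclusive means the two repeat wells disagree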;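 further: raw slope of fluorescence over initial fluorescence between 10 and 20 s after thallium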
KCC2 secondary2 = KCC2 modulators without ouabain present, confirmation, cell-based, HEK293 KCC2, thallium flux, FluoZin2, secondary assay 2 | shares compounds with Cl transport mod | thallium flux FluoZin2 fluorescence; actives lie on both sides; F/F0 rise rate, 10–20 s post-thallium | normalized thallium flux at 10 µM | 3,700 compounds, 23% hits;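 active means thallium flux slope more than 3 SD above or below the plate's solvent-only control mean, mostly below; inconclusive means the two repeat wells disagreed; inactive means no significant shift from solvent-only controls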;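 further: raw slope with 0.1% DMSO as baseline and bumetanide as block control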
HEK counter1 = thallium flux modulation in parental HEK cells, confirmation, counter-screen for KCC2 modulator project, cell-based, counterscreen 1; thallium flux rate (normalised fluorescence) at 10 µM; AID 1716, 2009; 3,700 compounds, 46% hits; shares compounds with Cl transport mod; HEK293 parental cells, thallium flux FluoZin2, ouabain; baseline-ratio fluorescence slope, 10–20 s after thallium;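 active means thallium flux rate significantly above the same plate's solvent-only control wells, beyond their mean plus 3 SD; inconclusive means the two replicate wells gave conflicting results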
KCC2 ouabain = KCC2 inhibitors and activators, ouabain retest, confirmation, HEK-KCC2 cells | shares compounds with Cl transport mod | HEK293-KCC2, thallium flux FluoZin2 fluorescence; bidirectional: low = inhibitor, high = activator | raw Tl+ flux slope (below DMSO = inhibition, above = activation) at 10 µM | AID 1717, 2009 | 3,700 compounds, 48% hits;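 active means thallium flux slope beyond 3 SD from same-plate DMSO control mean in most replicates, usually higher, sometimes lower; inconclusive means repeat tests gave conflicting results; inactive means no significant difference from controls in most replicates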;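 further: slope of initial-normalized fluorescence between seconds 10 and 20 after thallium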
HEK counter2 = native HEK Tl+ uptake effects, second counter-screen – HEK cells, counterscreen 2, counter-screen for KCC2 modulator project, confirmation; shares compounds with Cl transport mod; HEK293 parental, thallium flux FluoZin-2 fluorescence slope; thallium flux slope at 10 µM; 3,700 compounds, 33% hits; AID 1718, 2009;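 active means thallium flux slope above the same plate's solvent-control mean plus 3 SD in both duplicate wells; inconclusive means duplicate wells that disagreed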;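 further: run without ouabain in cells lacking the KCC2 cotransporter; slope of fluorescence scaled to its starting value between 10 and 20 s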
* hit, by the source's call; i = inactive; u = inconclusive; x = not tested or not shown. Only some compounds are listed: those with a hit (about 4.2% of all), similar ones and a draw of the others.

SMILES	Rad51 HR inh	WT yeast gro inh	Ins promoter up	Autophagy HCS	Cl transport mod	SKKanGAS inh	KCC2 secondary	KCC2 bumet counter	KCC2 secondary2	HEK counter1	KCC2 ouabain	HEK counter2
O=C(COc1ccccc1-c1ccccc1)NN=C1CCCC1	x	15	0.07	i	-3.4*	-6	0.0071	0.0039	0.032	0.005*	0.018	0.0077*
Nc1ccc(Br)c2c1C(=O)c1ccccc1C2=O	-1	-2	0.9	i	-3.8*	6	u	u	0.032	u	0.018	0.011
Cc1nn(-c2ccccc2)nc1C(=O)Nc1nnc(C(F)(F)F)s1	11	x	-0.45	x	24*	39	0.016*	0.049*	0.033	0.019*	0.04*	0.013*
O=C1Cc2cc([N+](=O)[O-])ccc2N1c1c(Cl)cccc1Cl	x	x	x	x	x	11	x	x	x	x	x	x
O=C(CCSCc1ccccc1Cl)NC1CCCCC1	-1	21	0.27	i	0	-3	x	x	x	x	x	x
O=C1C=C(NCc2ccccc2)c2ccccc2C1=O	0	11	-0.06	i	-1.6	29	x	x	x	x	x	x
COc1ccccc1N1CCN(CC(=O)Nc2ccc(CN3CCCCC3)cc2)CC1	-6	-10	-0.44	i	x	1	x	x	x	x	x	x
O=C(NC(=S)NCc1ccc(F)cc1)c1ccccc1	x	54	0.04	i	48*	3	0.027*	0.053*	0.039*	0.021*	0.029*	0.023*
Cc1oc(-c2ccccc2)nc1C(=O)Nc1nccs1	-1	19	0.3	i	7.7*	12	0.01	0.016*	0.032	0.0097*	0.022	0.012*
O=C(Nc1ccccc1N1CCCCC1)c1ncoc1-c1ccc(F)cc1	2	28	-0.25	i	2.1*	30	0.0086	0.0055	0.03	0.008	0.018	0.011
COCCCn1c(N)c(-c2nc3ccccc3n2C)c2nc3ccccc3nc21	3	19	0.41	i	x	9	x	x	x	x	x	x
COc1ccc2c(c1)C(=O)[C@@H](O)[C@H](c1ccc(OC)c(Br)c1)O2	-4	25	0.05	i	6*	6	0.0084	0.014*	0.031	0.02*	u	0.011
O=C(NCC(=O)N(c1cccnc1)C(C(=O)NC1CCCC1)c1ccccc1F)c1ccco1 (centres undefined)	x	x	x	x	x	-2	x	x	x	x	x	x
COc1ccc(N(CCCN2C(=O)c3cccc4cccc(c34)C2=O)C(=O)c2ccncc2)cc1	0	3	-0.72	i	-1.1	2	x	x	x	x	x	x
COCCN(C(=O)COC(=O)C1(c2ccccc2)CC1)c1c(N)n(CC(C)C)c(=O)[nH]c1=O	x	x	x	x	x	-5	x	x	x	x	x	x
NC(=O)C1CCN(C(=O)C2CCC(=O)N(CC3CCCCC3)C2)CC1 (centres undefined)	x	x	x	x	x	-2	x	x	x	x	x	x
Nc1ccc(C(=O)Nc2nc3ccccc3s2)cc1	1	18	0.9	x	-3.6*	-1	0.0082	0.0065	0.033	0.0076	0.019	0.011
C=C(C)CC(c1ccccc1)N(C(C)=O)c1ccco1 (centres undefined)	-38	-2	0.07	i	-1	16	x	x	x	x	x	x
Cc1cccc(C(=O)NCC(=O)NNC(=O)c2ccccc2O)c1	x	x	x	x	x	-6	x	x	x	x	x	x
CCc1ccc(Nc2nnc(SCC(=O)NC(=O)c3cccn3C)s2)cc1	-11	-20	0.08	i	-4.9*	3	0.005	0.0047	0.025*	u	0.012*	0.01
O=C(NC(=S)NNC(=O)c1cc2ccccc2cc1O)c1ccco1	x	16	-2.8	i	48*	98*	0.021*	0.073*	0.034	0.05*	0.058*	0.014*
CN(Cc1ccccc1)C(=O)COC(=O)c1cc(NS(=O)(=O)c2cccs2)ccc1O	-5	8	-1.4	i	-3.5*	9	0.018	0.0046	0.022*	0.0066	0.014	0.01
CCOc1ccccc1N(C)C(=O)CCS(=O)(=O)c1ccc2c(c1)NC(=O)CO2	x	x	x	x	x	-12	x	x	x	x	x	x
O=S(=O)(Nc1c(F)cccc1F)c1ccc(Cl)nc1	x	x	x	x	x	-12	x	x	x	x	x	x
O=C(CCSc1ccccc1)NCCSCc1ccccc1	-2	-1	0.4	i	-3.5*	-4	u	0.0039	0.022*	u	0.013*	u
SMILES	Rad51 HR inh	WT yeast gro inh	Ins promoter up	Autophagy HCS	Cl transport mod	SKKanGAS inh	KCC2 secondary	KCC2 bumet counter	KCC2 secondary2	HEK counter1	KCC2 ouabain	HEK counter2
Cc1nc(NC(=S)NC(=O)c2ccccc2)sc1C	12	x	0.23	x	46*	-6	0.015*	0.06*	0.034	0.028*	0.037*	0.013*
CCOc1ccccc1OCC(=O)NNC(=O)Cn1cnc2c1c(=O)n(C)c(=O)n2C	-2	-14	0.15	i	-0.5	-6	x	x	x	x	x	x
CC1CCCC(NC(=O)CCC(=O)c2ccc(F)cc2)C1C (centres undefined)	13	x	0.12	x	-4*	-1	0.0064	0.0053	0.03	0.007	0.018	0.0096
Cc1cc(-c2nnc3n2N=C(c2ccc(F)cc2)CS3)n[nH]1	18	x	-0.14	x	-1	-8	x	x	x	x	x	x
Cc1nn(C)c(C)c1S(=O)(=O)N(CC(=O)N1CCc2ccccc2C1)c1ccc(C(C)C)cc1	3	17	0.43	i	x	2	u	0.0049	0.025*	u	0.014*	0.0094
Nc1cc(N)nc(SCc2cc(=O)oc3cc4c(cc23)CCC4)n1	7	10	0.1	i	0.61	-1	x	x	x	x	x	x

From PubChem BioAssay
